Measured values: ChEMBL document CHEMBL3612027, “Substrate-guided optimization of the syringolins yields potent proteasome inhibitors with activity against leukemia cell lines” (Bioorg Med Chem, 2015)

Tests used:
MCF7 = experiment: Cytotoxicity against human MCF7 cells assessed as cell growth at 10 uM after 48 hrs relative to control; assay type: functional; conditions: MCF7, 48 h, read-out: Activity
Summary of the method: (§1)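 Run at the National Cancer Institute as a single-dose screen across its 60-cell-line cancer panel. Compound was tested at 10 micromolar, and growth was expressed as a percentage of negative-control cultures.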

M14 = experiment: Cytotoxicity against human M14 cells assessed as cell growth at 10 uM after 48 hrs relative to control; assay type: functional; conditions: M14, 48 h, read-out: Activity; summary of the method: as §1
Malme-3M = experiment: Cytotoxicity against human MALME-3M cells assessed as cell growth at 10 uM after 48 hrs relative to control; assay type: functional; conditions: read-out: Activity; summary of the method: as §1
TK-10 = experiment: Cytotoxicity against human TK10 cells assessed as cell growth at 10 uM after 48 hrs relative to control; assay type: functional; conditions: TK-10, 48 h, read-out: Activity
Summary of the method: (§2)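 Submitted to the National Cancer Institute for a single-dose screen at 10 micromolar against 60 cancer cell lines. Growth is expressed relative to negative-control cultures.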

UACC-257 = experiment: Cytotoxicity against human UACC257 cells assessed as cell growth at 10 uM after 48 hrs relative to control; assay type: functional; conditions: UACC-257, 48 h, read-out: Activity; summary of the method: as §2
MDA-MB-468 = experiment: Cytotoxicity against human MDA-MB-468 cells assessed as cell growth at 10 uM after 48 hrs relative to control; assay type: functional; conditions: MDA-MB-468, 48 h, read-out: Activity; summary of the method: as §1
[1] = Cytotoxicity against human RPMI-8226 cells after 48 hrs; assay type: functional; conditions: RPMI-8226, 48 h
BT-549 = experiment: Cytotoxicity against human BT549 cells assessed as cell growth at 10 uM after 48 hrs relative to control; assay type: functional; conditions: BT-549, 48 h, read-out: Activity; summary of the method: as §1
NCI-H322M = experiment: Cytotoxicity against human NCI-H322M cells assessed as cell growth at 10 uM after 48 hrs relative to control; assay type: functional; conditions: read-out: Activity; summary of the method: as §1
CCRF-CEM = experiment: Cytotoxicity against human CCRF-CEM cells assessed as cell growth at 10 uM after 48 hrs relative to control; assay type: functional; conditions: read-out: Activity; summary of the method: as §1
SNB-75 = experiment: Cytotoxicity against human SNB75 cells assessed as cell growth at 10 uM after 48 hrs relative to control; assay type: functional; conditions: SNB-75, 48 h, read-out: Activity; summary of the method: as §2
K562 = experiment: Cytotoxicity against human K562 cells after 48 hrs; assay type: functional; conditions: K562, 48 h
COLO 205 = experiment: Cytotoxicity against human COLO205 cells assessed as cell growth at 10 uM after 48 hrs relative to control; assay type: functional; conditions: COLO 205, 48 h, read-out: Activity; summary of the method: as §1
U-251 = experiment: Cytotoxicity against human U251 cells assessed as cell growth at 10 uM after 48 hrs relative to control; assay type: functional; conditions: U-251, 48 h, read-out: Activity; summary of the method: as §2
CAKI-1 = experiment: Cytotoxicity against human Caki1 cells assessed as cell growth at 10 uM after 48 hrs relative to control; assay type: functional; conditions: CAKI-1, 48 h, read-out: Activity; summary of the method: as §1
SW-620 = experiment: Cytotoxicity against human SW620 cells assessed as cell growth at 10 uM after 48 hrs relative to control; assay type: functional; conditions: SW-620, 48 h, read-out: Activity; summary of the method: as §2
OVCAR-8 = experiment: Cytotoxicity against human OVCAR8 cells assessed as cell growth at 10 uM after 48 hrs relative to control; assay type: functional; conditions: OVCAR-8, 48 h, read-out: Activity; summary of the method: as §1
SF-539 = experiment: Cytotoxicity against human SF539 cells assessed as cell growth at 10 uM after 48 hrs relative to control; assay type: functional; conditions: SF-539, 48 h, read-out: Activity; summary of the method: as §1
HL-60 = experiment: Cytotoxicity against human HL60 cells after 48 hrs; assay type: functional; conditions: HL-60, 48 h
MDA-MB-435 = experiment: Cytotoxicity against human MDA-MB-435 cells assessed as cell growth at 10 uM after 48 hrs relative to control; assay type: functional; conditions: MDA-MB-435, 48 h, read-out: Activity; summary of the method: as §1
MOLT-4 [2] = experiment: Cytotoxicity against human MOLT4 cells assessed as cell growth at 10 uM after 48 hrs relative to control; assay type: functional; conditions: MOLT-4, 48 h, read-out: Activity; summary of the method: as §1
NCI-H226 = experiment: Cytotoxicity against human NCI-H226 cells assessed as cell growth at 10 uM after 48 hrs relative to control; assay type: functional; conditions: NCI-H226, 48 h, read-out: Activity; summary of the method: as §1
KM12 = experiment: Cytotoxicity against human KM12 cells assessed as cell growth at 10 uM after 48 hrs relative to control; assay type: functional; conditions: KM12, 48 h, read-out: Activity; summary of the method: as §1
RPMI-8226 = experiment: Cytotoxicity against human RPMI8226 cells assessed as cell growth at 10 uM after 48 hrs relative to control; assay type: functional; conditions: RPMI-8226, 48 h, read-out: Activity; summary of the method: as §1
PC-3 = experiment: Cytotoxicity against human PC3 cells assessed as cell growth at 10 uM after 48 hrs relative to control; assay type: functional; conditions: PC-3, 48 h, read-out: Activity; summary of the method: as §1
HCT-15 = experiment: Cytotoxicity against human HCT15 cells assessed as cell growth at 10 uM after 48 hrs relative to control; assay type: functional; conditions: HCT-15, 48 h, read-out: Activity; summary of the method: as §1
MOLT-4 [3] = experiment: Cytotoxicity against human MOLT4 cells after 48 hrs; assay type: functional; conditions: MOLT-4, 48 h
SF-295 = experiment: Cytotoxicity against human SF295 cells assessed as cell growth at 10 uM after 48 hrs relative to control; assay type: functional; conditions: SF-295, 48 h, read-out: Activity; summary of the method: as §1
HCC 2998 = experiment: Cytotoxicity against human HCC2998 cells assessed as cell growth at 10 uM after 48 hrs relative to control; assay type: functional; conditions: HCC 2998, 48 h, read-out: Activity; summary of the method: as §1
ACHN = experiment: Cytotoxicity against human ACHN cells assessed as cell growth at 10 uM after 48 hrs relative to control; assay type: functional; conditions: read-out: Activity; summary of the method: as §1
[4] = molecular target: T1, Proteasome Macropain subunit MB1 (Homo sapiens, UniProt P28074); experiment: Inhibition of human 20S proteasome beta5 subunit using Suc-LLVY-AMC as substrate by fluorescence assay
T1 sequence (P28074 whole entry): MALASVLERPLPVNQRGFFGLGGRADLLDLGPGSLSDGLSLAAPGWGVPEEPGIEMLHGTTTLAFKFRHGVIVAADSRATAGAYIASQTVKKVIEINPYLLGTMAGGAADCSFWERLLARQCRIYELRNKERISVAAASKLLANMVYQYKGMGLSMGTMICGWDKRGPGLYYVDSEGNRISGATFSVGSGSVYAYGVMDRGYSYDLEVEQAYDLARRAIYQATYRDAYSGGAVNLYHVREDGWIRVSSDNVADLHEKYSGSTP

NCI/ADR-RES = experiment: Cytotoxicity against human NCI/ADR-RES cells assessed as cell growth at 10 uM after 48 hrs relative to control; assay type: functional; conditions: read-out: Activity; summary of the method: as §1
HOP-62 = experiment: Cytotoxicity against human HOP62 cells assessed as cell growth at 10 uM after 48 hrs relative to control; assay type: functional; conditions: HOP-62, 48 h, read-out: Activity; summary of the method: as §1
A549 = experiment: Cytotoxicity against human A549 cells assessed as cell growth at 10 uM after 48 hrs relative to control; assay type: functional; conditions: A549, 48 h, read-out: Activity; summary of the method: as §1
NCI-H522 = experiment: Cytotoxicity against human NCI-H522 cells assessed as cell growth at 10 uM after 48 hrs relative to control; assay type: functional; conditions: NCI-H522, 48 h, read-out: Activity; summary of the method: as §1

Compound	growth at 10 µM (MCF7) [%]	growth at 10 µM (M14) [%]	growth at 10 µM (Malme-3M) [%]	growth at 10 µM (TK-10) [%]	growth at 10 µM (UACC-257) [%]	growth at 10 µM (BT-549) [%]	growth at 10 µM (NCI-H322M) [%]	growth at 10 µM (CCRF-CEM) [%]	growth at 10 µM (SNB-75) [%]	growth at 10 µM (COLO 205) [%]	growth at 10 µM (U-251) [%]	growth at 10 µM (CAKI-1) [%]	growth at 10 µM (SW-620) [%]	growth at 10 µM (OVCAR-8) [%]	growth at 10 µM (SF-539) [%]	growth at 10 µM (MDA-MB-435) [%]	growth at 10 µM (MOLT-4 [2]) [%]	growth at 10 µM (NCI-H226) [%]	growth at 10 µM (KM12) [%]	growth at 10 µM (RPMI-8226) [%]	other results
COC(=O)[C@@H](NC(=O)N[C@H](C(=O)N[C@H]1CCCCNC(=O)/C=C/[C@H](C(C)C)NC1=O)C(C)C)C(C)C	42.8	64.5	29.9	85.8	33.4	5.44	77	15.1	-34.6	51.7	8.29	103	30.3	86.4	-19.4	-55.5	10.2	-24	1.78	15.2	growth at 10 µM (MDA-MB-468): -0.21%; GI50 [1]: 3.97 µM; GI50 (K562): 6.12 µM; GI50 (HL-60): 5.41 µM; growth at 10 µM (PC-3): 62%; growth at 10 µM (HCT-15): 98.2%; GI50 (MOLT-4 [3]): 4.73 µM; growth at 10 µM (SF-295): 58.9%; growth at 10 µM (HCC 2998): -0.39%; growth at 10 µM (ACHN): 96.4%; Ki [4]: 2.12 µM; growth at 10 µM (NCI/ADR-RES): 100%; growth at 10 µM (HOP-62): 22.9%; growth at 10 µM (A549): 42.1%
COC(=O)[C@@H](NC(=O)N[C@H](C(=O)N[C@H]1CCCCNC(=O)/C=C/[C@H](Cc2c[nH]c3ccccc23)NC1=O)C(C)C)C(C)C	48.5	86.7	47.9	94.1	65.4	8.05	76.2	15.8	-34	58.9	27.4	98.8	58.3	97.1	-14.4	-81.5	8.54	15.1	74.5	19	growth at 10 µM (NCI-H522): -17.8%; growth at 10 µM (PC-3): 76.3%; growth at 10 µM (HCT-15): 109%; growth at 10 µM (SF-295): 85.4%; growth at 10 µM (HCC 2998): 44.2%; growth at 10 µM (ACHN): 90.8%; Ki [4]: 1.71 µM; growth at 10 µM (NCI/ADR-RES): 98.4%; growth at 10 µM (HOP-62): 95%; growth at 10 µM (A549): 77.5%
COC(=O)[C@@H](NC(=O)N[C@@H](Cc1ccccc1)C(=O)N[C@H]1CCCCNC(=O)/C=C/[C@H](Cc2ccccc2)NC1=O)C(C)C	37.4	53.9	-0.39	75	16.4	3.25	98.1	9.59	-40.2	44.6	17.8	106	23.1	82	-22.2	-69.1	-0.13	-44.2	7.99	7.17	growth at 10 µM (MDA-MB-468): 0.26%; GI50 [1]: 2.72 µM; GI50 (K562): 14.6 µM; GI50 (HL-60): 4.34 µM; growth at 10 µM (NCI-H522): -37%; growth at 10 µM (PC-3): 73.2%; growth at 10 µM (HCT-15): 101%; GI50 (MOLT-4 [3]): 3.32 µM; growth at 10 µM (SF-295): 51.3%; growth at 10 µM (HCC 2998): 5.56%; growth at 10 µM (ACHN): 91.4%; Ki [4]: 0.447 µM; growth at 10 µM (NCI/ADR-RES): 98.8%; growth at 10 µM (HOP-62): 51.6%; growth at 10 µM (A549): 68.6%
